# Results from the RNAGym collection of RNA variant scans (doi:10.1126/science.aae0568).
# This sample holds only a part of the variants without activity.
# B1: tRNA (parent)
# chain: GUUCCGUUGGCGUAAUGGUAACGCGUCUCCCUCCUAAGGAGAAGACUGCGGGUUCGAGUCCCGUACGGAACG
# Variants of: B1
# Test: yeast fitness relative to wild type (ratio to wild type); higher = fitter; tRNA-Arg(CCU), competitive growth, 37 C, YPD
# In short: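 For this measurement, the tRNA-Arg(CCU) gene was varied by chemical synthesis at a 3% per-site mutation rate across 69 sites, and each variant was placed at the native genomic locus in Saccharomyces cerevisiae. The pooled strains went through a 24-hour competition in YPD at 37°C in six parallel replicates, with amplicons from start and end populations read by 100-nucleotide paired-end sequencing. Darwinian fitness relative to wild type followed from the change in each genotype's frequency. Genotypes needed ≥ 100 starting reads, and estimates < 0.5 were set to 0.5.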
row,Variant,yeast fitness
1,C11U A36C C46G,≤ 0.5
2,C11U C46G G51A,0.571
3,C11G U28C G39A C60A G67A,≤ 0.5
4,C11U C27G G39C,≤ 0.5
5,C11G U19G,0.577
6,C11G G25A C29U C34U,≤ 0.5
7,C11G G25A A36U C60U,≤ 0.5
8,C11U A57U A65U,0.653
9,C11U A14G C24G,≤ 0.5
10,C11U C27G C31G G39C G56A C61A A69G,0.641
11,C11U C62G G63A,0.529
12,C11U C27A G48A U53A C61G,≤ 0.5
13,C11U C24G C29U G50A G58C G63A C66U G68A,≤ 0.5
14,C11U C62U A70G,0.753
15,C11U A21U C27A,0.576
16,C11U C29A U59G,≤ 0.5
17,C11U C24G C61A G67A,≤ 0.5
18,C11U A70G,0.978
19,C11U C30A U35A G38A C61G,≤ 0.5
20,C11U A21U C27A C34A A36U U47C,≤ 0.5
21,C11U A40G,0.866
22,C11U C31U C60A U64A,≤ 0.5
23,C11G G50C,0.597
24,C11G G50A,0.716

row,Variant,yeast fitness
1,C11U C22A,0.882
2,C11U A40G C61G,≤ 0.5
3,C11U A42U A43G G52C C60G,≤ 0.5
4,C11U A14U U28A C33U,0.535
5,C11U C24A A43G C62A,≤ 0.5
6,C11U A45C U59C,≤ 0.5
7,C11G U13C A37U,≤ 0.5
8,C11U C49G A57G,≤ 0.5
9,C11G U28A G39A,≤ 0.5
10,C11U C33U G48A,0.58
11,C11G G44C C66A,0.614
12,C11U A45C C49U,0.765
13,C11U A40C U53A,0.586
14,C11U C66A,0.65
15,C11U A40U G67A,≤ 0.5
16,C11U C29U C66G,≤ 0.5
17,C11U C29U C66A,0.553
18,C11G U19A A21G C27U G39C,≤ 0.5
19,C11U A36C,0.641
20,C11U A36U,0.606
21,C11U A15G C27G A45U,≤ 0.5
22,C11U C22U G44C,0.553
23,C11U A36G G48C A65C,0.675
24,C11U A42G C60A,≤ 0.5

row,Variant,yeast fitness
1,C11U A15C C30U A42C,≤ 0.5
2,C11U C33U A70U,0.612
3,C11U C34G G50C,0.576
4,C11G U13G A21G,0.785
5,C11U A21U A43C G68C,≤ 0.5
6,C11G G18C U26C C31G C46U C55U,≤ 0.5
7,C11G U16A U28C C29U G39A U59G G67U,≤ 0.5
8,C11U A14U C27U A40G,≤ 0.5
9,C11U C33G,0.734
10,C11U C33U,0.724
11,C11G G23C G25A,0.977
12,C11G U28C C60A G67A,0.567
13,C11U A15U C22U G67A,≤ 0.5
14,C11U C27U C31A U35C C55G C62U C66U A70C,≤ 0.5
15,C11U A40U C46U,0.637
16,C11U A40U C46A,0.74
17,C11U A57U A69U,0.613
18,C11U A15C A21U C24A C33A C66A,≤ 0.5
19,C11G U28A G68A,≤ 0.5
20,C11U A36G G44A C46U,0.993
21,C11U C30U U47A G67C,≤ 0.5
22,C11G G48C,0.687
23,C11U C30U G48C G68C,≤ 0.5
24,C11U A15U,0.757

row,Variant,yeast fitness
1,C11G G48C G51C U53C A57U C66U,≤ 0.5
2,C11G U28C,0.653
3,C11U A14G G51C A69U,≤ 0.5
4,C11U C24G C33G,0.541
5,C11U C46U U59C,0.767
6,C11U C30A C49U G67U,≤ 0.5
7,C11U C30G,0.694
8,C11U A36U G58A G67C,≤ 0.5
9,C11U A20U G68A A70C,0.515
10,C11U A14C A37C,0.544
11,C11U A20U U32A G39A A65C,≤ 0.5
12,C11U A14G C27G C31U G68C,≤ 0.5
13,C11U C29G C33U G39U C60U A65U A69U,≤ 0.5
14,C11U A15U C27G,0.529
15,C11G U16A C29U U53C C62G,≤ 0.5
16,C11U A36G C46U,0.77
17,C11U C29U A40C C49G,0.648
18,C11G U26C,0.569
19,C11G U59A,0.641
20,C11U C31A C55G C60A A70G,0.535
21,C11U C29U C49A,≤ 0.5
22,C11U C24G C27G A65U,0.576
23,C11U A37C C46G C60U C61A,0.536
24,C11U C22G U59C,0.575

row,Variant,yeast fitness
1,C11U C33G A36U A42G,≤ 0.5
2,C11U C30U A65C,≤ 0.5
3,C11G G51C,0.58
4,C11U C34G C55G U59C C60U G67U,≤ 0.5
5,C11U A20U G39A G63A A70U,≤ 0.5
6,C11U A15U C27G A40C,≤ 0.5
7,C11G G25A C34G,≤ 0.5
8,C11U C22G U28A C31G C55A G68C,≤ 0.5
9,C11U C24G C33A A40C,0.955
10,C11G U16C A21U C30G G50C,≤ 0.5
11,C11U A20G U59A,0.514
12,C11U C22G C30U U54C,≤ 0.5
13,C11U C27A G56C C62A A65C,≤ 0.5
14,C11U C24G C27G A36U G38C C60G C66A,≤ 0.5
15,C11U A15G U32A C49A G56C,≤ 0.5
16,C11G G39C C61U,≤ 0.5
17,C11G U47A G68C,≤ 0.5
18,C11G U35A C66G,≤ 0.5
19,C11U A15G C27G G56C,≤ 0.5
20,C11U A43C,0.686
21,C11U A43U,0.907
22,C11G G25A U32C G50A G51U U59A U64A,0.628
23,C11U A14C A15G U26A C34A G63A,≤ 0.5
24,C11U C24G C27G G52A,0.551

row,Variant,yeast fitness
1,C11U C61A,0.869
2,C11U C61G,0.638
3,C11G G56C,0.627
4,C11U C24G A70G,0.649
5,C11U C29U A57U C61U,≤ 0.5
6,C11U C46G,0.986
7,C11G U19C A45U,≤ 0.5
8,C11U A37U G38A,≤ 0.5
9,C11G U19A C22G G68C,≤ 0.5
10,C11U A45U G58C A69C,≤ 0.5
11,C11U A37C C66U,0.611
12,C11U A40C G68A,0.733
13,C11U A15U C33A,≤ 0.5
14,C11U A21U A69C,0.772
15,C11G U26A U53A,≤ 0.5
16,C11G U28A G39A G48A G67A,≤ 0.5
17,C11U A20C U47G,≤ 0.5
18,C11G G18C U26C C31G C46U C60G C61G A65C,0.61
19,C11U C22U G38A U54C,≤ 0.5
20,C11U C33G A65C,0.694
21,C11G U16A C30A A69U,≤ 0.5
22,C11G G23C,1.07
23,C11U C34U G38A G44C,0.541
24,C11U A40C G51A C61U A69C,≤ 0.5

row,Variant,yeast fitness
1,C11U A20G U35A,≤ 0.5
2,C11U C34G A42C,≤ 0.5
3,C11U C30A C55G A57C,≤ 0.5
4,C11U A42U,0.897
5,C11U A15U U26C C49A,≤ 0.5
6,C11U C22G C29G G41A,≤ 0.5
7,C11U C24G C33A A40C A69C,0.72
8,C11U C33G U47A U64G,0.552
9,C11U C22A C31U G68C,≤ 0.5
10,C11G G58A,0.722
11,C11U A36U C60A,≤ 0.5
12,C11U C27U U35C C61G,0.606
13,C11U A21U G68C,0.69
14,C11U A21C A42C A69C,≤ 0.5
15,C11U A14U A40G A42C,≤ 0.5
16,C11U A15G A43U,0.666
17,C11U A15U G52A C61G,≤ 0.5
18,C11U C31U A65C,0.52
19,C11U A15U C22U,0.507
20,C11G G39A,0.63
21,C11U A21G U35C,0.538
22,C11U A21U G50C,0.788
23,C11U A21U G39C C55U,≤ 0.5
